Experimental data: ChEMBL document CHEMBL3351896, “Small Molecule that Reverses Dexamethasone Resistance in T-cell Acute Lymphoblastic Leukemia (T-ALL)” (ACS Med Chem Lett, 2014)
Activity calls are given as the source filed them. The rule behind the calls is not given here.

Columns and labels:
Type in all cases: functional, cell-based
CUTLL1 [1] = experiment: Effect on NXT1 gene expression in human CUTLL1 cells in absence of 1 uM dexamethasone at 30 uM after 24 hrs by microarray method
Procedure, shortened: (§1)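 CUTLL1 T-ALL cells exposed 24 h to vehicle (DMSO), dexamethasone alone (1 μM), test agent alone (30 μM), or dexamethasone (1 μM) plus test agent (30 μM), in triplicate. Expression profiled by microarray. Leading-edge genes from GSEA were compared between the dexamethasone-plus-agent and dexamethasone-alone groups, using glucocorticoid-regulated gene sets from ALL patients on glucocorticoid therapy.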

CUTLL1 [2] = experiment: Effect on BCCIP gene expression in human CUTLL1 cells in absence of 1 uM dexamethasone at 30 uM after 24 hrs by microarray method; procedure, shortened: as §1
CUTLL1 [3] = experiment: Effect on TSC22D3 gene expression in human CUTLL1 cells in presence of 1 uM dexamethasone at 30 uM after 24 hrs by microarray method
Procedure, shortened: (§2)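 Human CUTLL1 T-ALL cells exposed for 24 h to vehicle (DMSO), dexamethasone alone (1 μM), test compound alone (30 μM), or dexamethasone 1 μM plus compound 30 μM, each in triplicate. Expression profiled by microarray. Glucocorticoid-regulated gene sets from ALL patients on glucocorticoid therapy scored by GSEA. Leading-edge genes compared between the combination and dexamethasone alone.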

CUTLL1 [4] = experiment: Effect on RANBP1 gene expression in human CUTLL1 cells in presence of 1 uM dexamethasone at 30 uM after 24 hrs by microarray method; procedure, shortened: as §2
CUTLL1 [5] = experiment: Effect on ZFP36L2 gene expression in human CUTLL1 cells in presence of 1 uM dexamethasone at 30 uM after 24 hrs by microarray method; procedure, shortened: as §2
[6] = Growth inhibition of human CUTLL1 cells in absence of 1 uM dexamethasone after 48 hrs by alamar blue assay; conditions: CUTLL1, 48 h
Procedure, shortened: (§3)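 CUTLL1 cells given compound alone or with dexamethasone 1 μM. Growth inhibition measured by alamar blue after 48 h.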

CUTLL1 [7] = experiment: Growth inhibition of human CUTLL1 cells at 50 uM in presence of staurosporine after 48 hrs by alamar blue assay
CUTLL1 [8] = experiment: Effect on RPS14 gene expression in human CUTLL1 cells in absence of 1 uM dexamethasone at 30 uM after 24 hrs by microarray method; procedure, shortened: as §2
CUTLL1 [9] = experiment: Effect on GINS2 gene expression in human CUTLL1 cells in absence of 1 uM dexamethasone at 30 uM after 24 hrs by microarray method; procedure, shortened: as §1
CUTLL1 [10] = experiment: Increase in GR expression in human CUTLL1 cells at < 25 uM after 24 hrs by Western blotting method
CUTLL1 [11] = experiment: Effect on SOCS1 gene expression in human CUTLL1 cells in absence of 1 uM dexamethasone at 30 uM after 24 hrs by microarray method; procedure, shortened: as §2
CUTLL1 [12] = experiment: Effect on PAICS gene expression in human CUTLL1 cells in absence of 1 uM dexamethasone at 30 uM after 24 hrs by microarray method; procedure, shortened: as §1
CUTLL1 [13] = experiment: Effect on TSR1 gene expression in human CUTLL1 cells in presence of 1 uM dexamethasone at 30 uM after 24 hrs by microarray method; procedure, shortened: as §2
[14] = Growth inhibition of human CUTLL1 cells in presence of 1 uM dexamethasone after 48 hrs by alamar blue assay; conditions: CUTLL1, 48 h; procedure, shortened: as §3
CUTLL1 [15] = experiment: Effect on CDC45 gene expression in human CUTLL1 cells in absence of 1 uM dexamethasone at 30 uM after 24 hrs by microarray method; procedure, shortened: as §1

## Nc1ncc(-c2ccncc2)c(C2CC2)n1
CUTLL1 [1]
  Activity: inactive
CUTLL1 [2]
  Activity: inactive
CUTLL1 [3]
  Activity: Active
CUTLL1 [4]
  Activity: Active
CUTLL1 [5]
  Activity: Active
[6]
  EC50: ≥ 100 µM
CUTLL1 [7]
  growth inhibition (GI): inactive
CUTLL1 [8]
  Activity: inactive
CUTLL1 [9]
  Activity: inactive
CUTLL1 [10]
  Activity: inactive
CUTLL1 [11]
  Activity: inactive
CUTLL1 [12]
  Activity: inactive
CUTLL1 [13]
  Activity: Active
[14]
  EC50: 28 µM
CUTLL1 [15]
  Activity: inactive
